Tests used:
[1] = molecular target: T1, Prostaglandin E2 receptor EP4 subtype (Homo sapiens, UniProt P35408); assay: Antagonist activity against EP4 in human whole blood assessed as reversal of PGE2-mediated suppression of LPS-induced TNF-alpha production preincubated for 30 mins followed by LPS stimulation measured after 20 to 24 hrs by enzyme immunoassay; type: tissue-based
How it was run: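 Pooled blood from donors free of NSAIDs or celecoxib for 48 h and of glucocorticoids for 2 weeks. Blood pretreated 30 min at 37 °C, 5% CO2 with compound in DMSO (7-point curve, triplicate). LPS […] ± 10 nM PGE2 (final) added, then incubated 20–24 h. Plasma TNFα read at A450-A650. IC50 from sigmoidal nonlinear fit; geometric mean of independent runs.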

[2] = molecular target: T1, Prostaglandin E2 receptor EP4 subtype; assay: Antagonist activity against human EP4 expressed in HEK293 cells assessed as inhibition of PGE2-stimulated production of cAMP incubated for 20 mins by HTRF assay; type: functional, cell-based

T1 sequence (P35408 whole entry): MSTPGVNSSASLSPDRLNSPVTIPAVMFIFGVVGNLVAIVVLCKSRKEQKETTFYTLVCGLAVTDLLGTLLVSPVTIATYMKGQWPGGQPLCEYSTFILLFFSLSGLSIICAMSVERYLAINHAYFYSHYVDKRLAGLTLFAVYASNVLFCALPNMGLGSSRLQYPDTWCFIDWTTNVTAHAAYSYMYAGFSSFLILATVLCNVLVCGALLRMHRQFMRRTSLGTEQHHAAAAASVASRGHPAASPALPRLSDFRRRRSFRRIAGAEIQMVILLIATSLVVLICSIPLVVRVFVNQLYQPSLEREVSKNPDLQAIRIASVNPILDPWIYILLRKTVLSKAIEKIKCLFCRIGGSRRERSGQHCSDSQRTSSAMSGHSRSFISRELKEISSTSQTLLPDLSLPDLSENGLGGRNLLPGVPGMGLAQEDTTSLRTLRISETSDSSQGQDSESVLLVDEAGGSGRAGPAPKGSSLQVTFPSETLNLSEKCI

Row | IC50 [1] [nM] | IC50 [2] [nM] | Structure (SMILES)
1 | 1160 | 1.61 | Cc1ccc(N2CCC(F)(F)CC2)nc1C(=O)Nc1c(C)cc(C(=O)O)cc1C
2 | – | 84 | Cc1ccc(N2CCC(CO)C2)nc1C(=O)Nc1c(C)cc(C(=O)O)cc1C (stereo not drawn)
